From ChEMBL document CHEMBL4196017, “Design, synthesis and identification of silicon-containing HCV NS5A inhibitors with pan-genotype activity” (Eur J Med Chem, 2018)

Key:
Type in all cases: organism-based
Settings in all cases: in vivo, 336 h
Mus musculus [1] = assay: Toxicity in ICR mouse assessed as eosinophil level in serum at 150 mg/kg, po administered via gavage once daily for 14 days (reference value: 1.66 +/- 0.54%)
Summary of the method: (§1)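 Haematology on abdominal aortic blood taken at necropsy under ether anaesthesia after 14 daily gavage doses (20 ml/kg) in ICR mice, 5 per sex per group, vehicle control. Parameters: WBC, RBC, haemoglobin, platelets, reticulocyte ratio and differential leukocyte counts; mean ± SD, n = 10.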

Mus musculus [2] = assay: Toxicity in ICR mouse assessed as direct bilirubin level in serum at 150 mg/kg, po administered via gavage once daily for 14 days (reference value: 7.6 +/- 0.59 umol/L)
Mus musculus [3] = assay: Toxicity in ICR mouse assessed as RBC count at 150 mg/kg, po administered via gavage once daily for 14 days (reference value: 9.04 +/- 0.8 10^12/L)
Summary of the method: (§2)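 ICR mice, 5 males + 5 females per group, dosed by gavage once daily at 150 mg/kg (20 ml/kg) or vehicle for 14 days; killed after the 14th dose; blood from abdominal aorta under ether anaesthesia for hematology and clinical chemistry; mean ± SD, n = 10.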

Mus musculus [4] = assay: Toxicity in ICR mouse assessed as alkaline phosphatase level in serum at 150 mg/kg, po administered via gavage once daily for 14 days (reference value: 114.44 +/- 21.78 U/L); summary of the method: as §2
Mus musculus [5] = assay: Toxicity in ICR mouse assessed as gamma glutamyltransferase level in serum at 150 mg/kg, po administered via gavage once daily for 14 days (reference value: 0 U/L)
Mus musculus [6] = assay: Toxicity in ICR mouse assessed as testis weight at 150 mg/kg, po administered via gavage once daily for 14 days (reference value: 0.881 +/- 0.037 g)
Mus musculus [7] = assay: Toxicity in ICR mouse assessed as kidney weight at 150 mg/kg, po administered via gavage once daily for 14 days (reference value: 1.51 +/- 0.211 g)
Mus musculus [8] = assay: Toxicity in ICR mouse assessed as alanine aminotransferase level in serum at 150 mg/kg, po administered via gavage once daily for 14 days (reference value: 28.33 +/- 9.89 U/L); summary of the method: as §2
Mus musculus [9] = assay: Toxicity in ICR mouse assessed as hemoglobin concentration at 150 mg/kg, po administered via gavage once daily for 14 days (reference value: 157.4 +/- 15.5 g/L); summary of the method: as §1
Mus musculus [10] = assay: Toxicity in ICR mouse assessed as brain weight at 150 mg/kg, po administered via gavage once daily for 14 days (reference value: 1.686 +/- 0.241 g)
Mus musculus [11] = assay: Toxicity in ICR mouse assessed as total protein level in serum at 150 mg/kg, po administered via gavage once daily for 14 days (reference value: 53.97 +/- 1.56 g/l)

Structure (SMILES): CC[Si](CC)(CC)c1ccc(N2[C@H](c3ccc(NC(=O)[C@@H]4CCCN4C(=O)[C@@H](NC(=O)OC)C(C)C)cc3)CC[C@H]2c2ccc(NC(=O)[C@@H]3CCCN3C(=O)[C@@H](NC(=O)OC)C(C)C)cc2)cc1
- Activity (Mus musculus [1]): 1.88%
- Activity (Mus musculus [2]): 8.57 µmol/L
- Activity (Mus musculus [3]): 9 ×10¹² /L
- Activity (Mus musculus [4]): 105.7 U/L
- Activity (Mus musculus [5]): 0.03 U/L
- Activity (Mus musculus [6]): 0.789 g
- Activity (Mus musculus [7]): 1.579 g
- Activity (Mus musculus [8]): 25.3 U/L
- Activity (Mus musculus [9]): 154.6 g/L
- Activity (Mus musculus [10]): 1.807 g
- Activity (Mus musculus [11]): 52.31 g/L
